An excerpt weighted towards active compounds, which were near 2.6% of everything screened.
HTR1E agonist = activates the human 5-HT1E serotonin receptor; CHO 5-HT1E Ga15 NFAT-bla reporter, FRET; 0% DMSO wells, 100% control agonist wells; P28566; activation, % at 6 µM; hit rate 0.69% among 65,000;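 active = activation above a set limit, the screen-wide mean activation plus 3 SD, cut at about 8.5% in these data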
S1P3 ag = activates the human S1P3 receptor; activation, % at 4.5 µM; hit rate 0.1% among 60,000; Q99500; S1P3 NFAT-BLA reporter cells, agonism, FRET ratio; relative to 1 µM S1P, basal subtracted; AID 373;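 active = activation above the screen-wide mean plus 3 SD, cut at about 4.5% in these data, passing the limit was not always enough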
Target sequence (Q99500 whole entry, looked up): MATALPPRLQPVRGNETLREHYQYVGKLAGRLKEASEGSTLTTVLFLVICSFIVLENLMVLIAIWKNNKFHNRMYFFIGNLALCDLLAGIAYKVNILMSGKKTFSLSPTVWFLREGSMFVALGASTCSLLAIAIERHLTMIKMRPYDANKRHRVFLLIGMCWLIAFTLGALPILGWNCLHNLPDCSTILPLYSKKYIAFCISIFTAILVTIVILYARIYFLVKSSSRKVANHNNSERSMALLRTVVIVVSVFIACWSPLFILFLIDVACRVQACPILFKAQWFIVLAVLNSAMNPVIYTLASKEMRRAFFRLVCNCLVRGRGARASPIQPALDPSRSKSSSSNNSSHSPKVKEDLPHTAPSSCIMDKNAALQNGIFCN
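Assay system: CHO cells stably expressing human S1P3, Gα16 and NFAT-β-lactamase reporter. Timing: overnight plating, 4 h compound 37 °C, 2 h substrate RT. Signal: β-lactamase FRET emission ratio 460/535 nm. Measure: percent activation versus median 1 µM S1P response, basal-subtracted, per plate. Repeats: primary screen single test, confirmation screen in triplicate.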
Ec RNAP inh = blocks E. coli RNA polymerase transcription; P0A8V2; hit rate 0.2% among 62,000; AID 559; inhibition, %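 (tested at 10 µM)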; fluorescence transcription assay; in the data active = inhibition above about 20%
5HT1a ag = 5-HT1a (human) receptor agonism; activation, % at 10 µM; CHO 5-HT1a Ga15 NFAT-bla reporter, FRET ratio; 0% basal, 100% maximal reference agonist; hit rate 0.56% among 65,000; P08908;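 active = activation above the screen-wide mean activation plus 3 SD, cut at about 19% in these data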
5HT1a antag = antagonists of human 5-HT1a serotonin receptor. P08908. CHO 5-HT1a Ga15 NFAT-bla reporter, antagonist mode. inhibition, % at 10 µM. hit rate 0.68% among 62,000. AID 612;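 active = inhibition above the mean of all tested compounds plus 3 SD, cut at about 43% in these data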;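 note: receptor stimulated by 5-CT agonist at 100 nM near EC80; beta-lactamase reporter measured by ratiometric fluorescence of a cleavable substrate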
5HT1E antag = 5-HT1E (human) receptor antagonism; P28566; CHO 5-HT1E Ga15 NFAT-bla reporter, FRET, antagonist; inhibition, % at 6 µM; hit rate 0.99% among 65,000;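 active = inhibition above a set limit, the mean inhibition across every tested compound plus 3 SD, cut at about 29% in these data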;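 note: signal is the 460 over 535 nm emission ratio of beta-lactamase substrate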
Hits are given with their value; . = inactive; / = no result shown.

SMILES	HTR1E agonist	S1P3 ag	Ec RNAP inh	5HT1a ag	5HT1a antag	5HT1E antag
Cc1cc(=O)oc(C)c1C(=O)NCCNC(=O)c1c(C)cc(=O)oc1C	39	.	.	.	/	.
Cn1c(=O)cc(SCC(=O)NCCCN2CCN(c3ccccc3F)CC2)c2ccccc21	.	.	.	.	60	.
O=c1cc(-c2ccccc2)[nH]c2ccccc12	.	.	.	.	.	53
CCn1cc(C(=O)NCc2cccs2)c(=O)c2ccc(C)nc21	.	.	/	.	.	.
Cc1onc(-c2c(F)cccc2Cl)c1C(=O)Nc1cccc(Cn2cccn2)c1	.	.	/	.	.	.
Cc1cc(C)n(-c2ccc(C(=O)OCC(=O)NCc3ccco3)cc2)n1	.	.	.	.	.	.
Cn1c(=O)[nH]c(=O)c2[nH]c(N(Cc3ccccc3)Cc3ccccc3)nc21	.	.	.	.	.	29
O=C(Nn1c(-c2ccccc2)nc2ccccc2c1=O)C1CCC1	.	.	.	.	.	.
CCCCN(CC)CCCNC(=O)c1cc2c(=O)n(C)c3ccccc3c2n1C	17	.	.	.	.	.
COc1c2c(nc3occc13)C(CCC(C)(C)O)(OC)C(O)CC2 (centres undefined)	26	.	/	.	.	.
Cn1cccc1C(=O)NS(=O)(=O)c1ccccc1Cl	.	.	.	25	.	.
CC(=O)Nc1nc2ccccc2n1CCN(C)C	.	.	.	.	.	.
COc1ccc(CC(=O)Nc2cccc(-c3nnc(-c4ccccc4)o3)c2)cc1OC	.	.	.	.	.	.
Cc1cccc(Nc2ccccc2)c1	.	/	.	.	.	.
CC(C)Nc1nc(C#N)nc(NC(C)C)n1	.	.	/	.	.	31
COc1ccc(Nc2nc(N)nc(CSc3n[nH]c(-c4ccccc4)n3)n2)cc1	.	.	.	.	.	42
CC(=O)N(Cc1ccccc1)c1ccc(C(=O)O)cc1	.	.	.	.	/	.
CCC(c1nnnn1Cc1ccc(F)cc1)N(CCCO)Cc1cc2cc3c(cc2[nH]c1=O)OCO3 (centres undefined)	.	.	.	.	.	.
CC(=O)NC(CCS(C)(=O)=O)C(=O)Nc1cc(Cl)ccc1Cl (centres undefined)	.	.	.	120	.	.
CCOC(=O)c1nn(-c2ccccc2)c(C(=O)OCC)c1N	.	.	.	.	.	.
CCOC(=O)Nc1ccc2c(c1)N(C(=O)CCN(C)C)c1ccccc1S2	.	.	/	.	46	.
CC(=O)N(c1ccc(N(C(C)=O)S(=O)(=O)c2cccs2)cc1)S(=O)(=O)c1cccs1	.	.	24	.	.	.
COc1ccc2c(c1)c(=O)oc1c(C)c3occ(C)c3cc12	.	.	.	.	.	.
CCCn1c(SCC(=O)O)nc2ccccc21	.	.	.	.	.	.
CC(C)NC(=O)CSc1nnc(-c2ccc(S(=O)(=O)N3CCCC3)cc2)n1CC1CCCO1 (centres undefined)	.	.	.	.	.	.
SMILES	HTR1E agonist	S1P3 ag	Ec RNAP inh	5HT1a ag	5HT1a antag	5HT1E antag
COc1ccc(-c2nnc(SCC(=O)N(Cc3ccccc3)C(C)(C)C)o2)cc1OC	.	.	.	.	.	.
COc1cc2c(cc1OC)-c1cc(NC3CCCCCC3)nc(=O)n1CC2	.	.	.	.	.	49
O=C(c1c(Cl)nc2sccn12)N1CCN(c2cccc(Cl)c2)CC1	.	/	.	.	.	42
NC(=O)c1oc2ccc(Cl)cc2c1NC(=O)CN1CCOCC1	.	.	.	.	.	.
COc1ccc(Cl)cc1NS(=O)(=O)c1ccc(S(=O)(=O)N2CCCC2)cc1	.	.	.	.	.	.
O=C1CC(C(=O)Nc2ccccc2)C2(CCCC2)O1 (centres undefined)	14	/	.	.	.	.
O=C(NCc1ccccc1)NC1(C(=O)N2CCN(c3ncccn3)CC2)CCCCC1	.	.	.	.	.	.
O=C(Cn1c(=O)oc2cc(S(=O)(=O)N3CCc4ccccc43)ccc21)NC1CCCC1	.	.	.	.	.	.
CCOC(=O)c1cc(C)n(-c2c(C)n(C)n(-c3ccccc3)c2=O)c1C	.	.	.	.	.	.
COc1cc(CN2CCN(c3ccccc3F)CC2)cc(OC)c1O	14	.	.	.	.	.
COc1ccc(N(CC(=O)NCc2cccs2)S(=O)(=O)c2c(C)nn(C)c2C)cc1	.	.	.	.	.	33.7
Cc1cc(=O)oc(C)c1C(=O)NCCCN1CCN(c2ccccc2F)CC1	28	/	.	.	77	.
CCOC(=O)CSc1cccc2cccnc12	.	.	.	.	.	39.7
Cn1cc(/C(Cc2ccccc2)=N\O)c2ccccc21	56.6	.	.	.	.	.
CCOC(=O)C(C(=O)OCC)c1cc(Br)c2noc3c2c1C(=O)c1ccccc1-3	.	/	.	.	48	32
O=C(CCn1nnc2ccccc21)Nc1nnc(Cc2ccc(F)cc2)s1	13	.	.	.	.	.
O=S(=O)(NCCN1CCCC1)c1cccc2cccnc12	.	.	.	.	.	.
CCC1C(=O)n2nc(-c3ccccc3)cc2N=C1C (centres undefined)	.	.	.	.	.	.
O=C(CSc1nccn1-c1ccc(F)cc1)Nc1ccc2c(c1)OCO2	14.3	.	.	.	.	.
O=C(Nc1ccc(-c2nc3ncccc3o2)cc1)c1ccco1	.	.	.	.	.	.
O=S(=O)(c1ccccc1)c1ccccc1/C=N\O	.	.	/	.	.	.
O=S(=O)(NCCCN1CCN(c2ccccc2F)CC1)c1cccc2cccnc12	9.1	.	.	.	.	.
COc1cc(NC(=O)CSCc2cnn(-c3ccccc3)c2-n2cccc2)cc(OC)c1	.	.	.	.	.	.
O=c1c2c3nc4ccccc4nc3n(/N=C/c3ccco3)c2ncn1CCC1=CCCCC1	.	.	.	.	.	.
CC(C)(C)C(=O)/C(C#N)=c1\s/c(=C\c2ccncc2)c(=O)n1CCCN1CCOCC1	.	.	.	.	.	.
SMILES	HTR1E agonist	S1P3 ag	Ec RNAP inh	5HT1a ag	5HT1a antag	5HT1E antag
Cc1ccc(-c2cc(-c3ccc(Cl)cc3)c(C#N)c(N)n2)o1	.	5.9	.	.	.	.
COc1cc2c(cc1OC)-c1cc(N3CCCc4ccccc43)nc(=O)n1CC2	.	.	.	.	.	64
CCc1cc2c(SCC(=O)O)ncnc2s1	.	.	.	.	.	.
Cc1ccc(-c2cnc(N)n2C)cc1C	37.7	.	.	.	.	.
CCOC(=O)CN(C(=O)CSc1nnc(-c2ccc(OC)c(OC)c2)o1)c1ccc(F)cc1	.	.	.	22	.	.
O=C(Nc1ccc(Oc2ccc(S(=O)(=O)N3CCOCC3)cn2)cc1)c1ccco1	.	.	.	.	.	.

Source: PubChem BioAssay (several laboratories)
